Laboratory results as given in ChEMBL document CHEMBL4425113, “Chromenopyrazole, a Versatile Cannabinoid Scaffold with in Vivo Activity in a Model of Multiple Sclerosis” (J Med Chem, 2016).
Activity calls are given as the source filed them. The rule behind the calls is not given here.

What was measured:
Cannabinoid receptor 1 [1] = target: T1, Cannabinoid receptor 1 (Homo sapiens, UniProt P21554); assay: biochemical; assay type: cell-based, HEK293
Homo sapiens [2] = species: Homo sapiens; assay: Selectivity ratio of Ki for human CB2 receptor to Ki for human CB1 receptor
Cannabinoid receptor 2 [3] = target: T2, Cannabinoid receptor 2 (Homo sapiens, UniProt P34972); assay: Displacement of [3H]-CP55940 from human CB2 receptor expressed in HEK293 cell membranes after 90 mins by liquid scintillation counting method
T2 sequence (P34972 whole entry): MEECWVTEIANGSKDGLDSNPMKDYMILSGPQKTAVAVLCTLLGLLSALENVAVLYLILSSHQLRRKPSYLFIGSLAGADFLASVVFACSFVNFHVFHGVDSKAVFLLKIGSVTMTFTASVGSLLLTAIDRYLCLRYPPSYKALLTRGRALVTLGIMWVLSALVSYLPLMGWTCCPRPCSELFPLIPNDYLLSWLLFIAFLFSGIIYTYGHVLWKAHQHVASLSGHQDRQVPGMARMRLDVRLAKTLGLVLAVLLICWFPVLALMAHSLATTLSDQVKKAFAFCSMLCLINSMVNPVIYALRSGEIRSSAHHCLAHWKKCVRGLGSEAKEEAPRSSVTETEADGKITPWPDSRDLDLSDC

Cannabinoid receptor 2 [4] = target: T2, Cannabinoid receptor 2; assay: Partial agonist activity at human CB2 receptor expressed in HEK293 cell membranes assessed as inhibition of forskolin-stimulated cAMP accumulation at 200 nM after 60 mins by HTRF assay; assay type: functional, cell-based
Outline: (§1)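 HEK293 cells stably expressing hCB2, 5.000 cells/well, forskolin-stimulated; Lance-Ultra TR-FRET cAMP kit, 60 min room temperature with HTRF reagents; 665/620 nm ratio converted to cAMP via standard curve; forskolin level set to 100%.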

Cannabinoid receptor 2 [5] = target: T2, Cannabinoid receptor 2; assay: Partial agonist activity at human CB2 receptor expressed in HEK293 cell membranes assessed as inhibition of forskolin-stimulated cAMP accumulation at 1 uM after 60 mins by HTRF assay; assay type: functional, cell-based
Outline: as §1

Cannabinoid receptor 1 [6] = target: T1, Cannabinoid receptor 1; assay: Agonist activity at human CB1 receptor expressed in HEK293 cell membranes assessed as induction of [35S]-GTPgammaS binding after 60 mins by liquid scintillation spectrometric method; assay type: functional
Homo sapiens [7] = species: Homo sapiens; assay: Selectivity ratio of Ki for human CB1 receptor to Ki for human CB2 receptor
Outline: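 Membranes from cells transfected with hCB1 (8 μg/well; Tris 50 mM, MgCl2 5 mM, EDTA 2.5 mM, BSA 0.5 mg/mL, pH 7.4) or hCB2 (4 μg/well; EGTA 2.5 mM, BSA 1 mg/mL, pH 7.5); [3H]CP55940, 90 min at 30 °C. […] Nonspecific binding 10 μM WIN55212-2; GF/C filtration, scintillation; ≥3 experiments in triplicate.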

[8] = Binding affinity to PDEA modified AGP (unknown origin) at 40 uM by surface plasmon resonance method; assay type: ADME; settings: human, isolated protein
Cannabinoid receptor 2 [9] = target: T2, Cannabinoid receptor 2; assay: Antagonist activity at human CB2 receptor expressed in HEK293 cell membranes assessed as inhibition of CP55940-mediated suppression of forskolin-stimulated cAMP accumulation at 1 uM after 60 mins by HTRF assay; assay type: functional, cell-based
Cannabinoid receptor 2 [10] = target: T2, Cannabinoid receptor 2; assay: Agonist activity at human CB2 receptor expressed in HEK293 cell membranes assessed as inhibition of forskolin-stimulated cAMP accumulation at 200 nM after 60 mins by HTRF assay; assay type: functional, cell-based
Outline: as §1

Cannabinoid receptor 2 [11] = target: T2, Cannabinoid receptor 2; assay: Agonist activity at human CB2 receptor expressed in HEK293 cell membranes assessed as inhibition of forskolin-stimulated cAMP accumulation at 1 uM after 60 mins by HTRF assay; assay type: functional, cell-based
Outline: as §1

Cannabinoid receptor 2 [12] = target: T2, Cannabinoid receptor 2; assay: Agonist activity at human CB2 receptor expressed in HEK293 cell membranes assessed as inhibition of forskolin-stimulated cAMP accumulation after 60 mins by HTRF assay; assay type: functional, cell-based
Cannabinoid receptor 2 [13] = target: T2, Cannabinoid receptor 2; assay: Agonist activity at human CB2 receptor expressed in HEK293 cell membranes assessed as induction of [35S]-GTPgammaS binding after 60 mins by liquid scintillation spectrometric method; assay type: functional
Cannabinoid receptor 2 [14] = target: T2, Cannabinoid receptor 2; assay: Antagonist activity at human CB2 receptor expressed in HEK293 cell membranes assessed as inhibition of CP55940-mediated suppression of forskolin-stimulated cAMP accumulation at 200 nM after 60 mins by HTRF assay; assay type: functional, cell-based

T1 sequence (P21554 whole entry): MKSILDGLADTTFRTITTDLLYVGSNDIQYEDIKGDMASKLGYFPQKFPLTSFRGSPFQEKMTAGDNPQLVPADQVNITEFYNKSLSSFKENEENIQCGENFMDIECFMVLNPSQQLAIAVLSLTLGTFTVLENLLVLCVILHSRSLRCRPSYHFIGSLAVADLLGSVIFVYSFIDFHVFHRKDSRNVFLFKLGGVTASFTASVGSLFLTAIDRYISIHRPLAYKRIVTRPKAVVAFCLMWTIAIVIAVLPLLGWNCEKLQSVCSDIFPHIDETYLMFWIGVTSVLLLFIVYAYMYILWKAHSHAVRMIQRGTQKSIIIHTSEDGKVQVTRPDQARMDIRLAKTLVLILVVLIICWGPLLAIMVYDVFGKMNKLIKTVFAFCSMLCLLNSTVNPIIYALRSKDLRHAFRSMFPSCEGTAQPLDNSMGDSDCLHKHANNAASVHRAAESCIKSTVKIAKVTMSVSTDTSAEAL

Compound | Ki (Cannabinoid receptor 1 [1]) [µM] | Ki (Cannabinoid receptor 2 [3]) [µM] | Ratio Ki (Homo sapiens [7]) | also measured
CCCCCCC(C)(C)c1cc(O)c2c(c1)OC(C)(C)c1cnn(-c3ccc(Cl)cc3Cl)c1-2 |  |  |  | Ki (Cannabinoid receptor 1 [1]; hek293): 0.0052 µM; Ratio Ki (Homo sapiens [2]): > 7500
CCCCCCC(C)(C)c1cc(OCc2ccccc2)c2c(c1)OC(C)(C)c1cn[nH]c1-2 | 0.0224 | 0.0933 |  | Ratio Ki (Homo sapiens [2]): 4.2; inhibition (Cannabinoid receptor 2 [4]): Active; inhibition (Cannabinoid receptor 2 [5]): Active; EC50 (Cannabinoid receptor 1 [6]): 0.191 µM
CCCCCCC(C)(C)c1cc(OCCCO)c2c(c1)OC(C)(C)c1cn[nH]c1-2 | 0.45 | 0.026 | 17.3 | inhibition (Cannabinoid receptor 2 [4]): Active; inhibition (Cannabinoid receptor 2 [5]): Active; PB [8]: Active
CCCCCCC(C)(C)c1cc(OCCCO)c2c(c1)OC(C)(C)c1cnn(-c3ccc(Cl)c(Cl)c3)c1-2 | > 40 | > 40 |  | 
CCCCCCC(C)(C)c1cc(O)c2c(c1)OC(C)(C)c1cn[nH]c1-2 |  |  |  | Ki (Cannabinoid receptor 1 [1]; hek293): 0.0285 µM; Ratio Ki (Homo sapiens [2]): > 1400
CCCCCCC(C)(C)c1cc(OCCCO)c2c(c1)OC(C)(C)c1cn(CC)nc1-2 | > 40 | 0.0974 | > 411 | inhibition (Cannabinoid receptor 2 [9]): Active
CCCCCCC(C)(C)c1cc(OCCO)c2c(c1)OC(C)(C)c1cn[nH]c1-2 | 0.0648 | 0.0036 | 18 | inhibition (Cannabinoid receptor 2 [10]): Active; inhibition (Cannabinoid receptor 2 [11]): Active; Emax (Cannabinoid receptor 2 [12]): 95%; IC50 (Cannabinoid receptor 2 [12]): 0.0216 µM; Emax (Cannabinoid receptor 2 [13]): 110%
CCCCCCC(C)(C)c1cc(O)c2c(c1)OC(C)(C)c1cnn(-c3cc(F)cc(F)c3)c1-2 | > 40 | > 40 |  | 
CCCCCCC(C)(C)c1cc(OC)c2c(c1)OC(C)(C)c1cnn(-c3ccc(Cl)c(Cl)c3)c1-2 | 2.32 | 2.26 |  | 
CCCCCCC(C)(C)c1cc(O)c2c(c1)OC(C)(C)c1cn(CCO)nc1-2 | 0.0544 | 0.0396 | 1.4 | EC50 (Cannabinoid receptor 1 [6]): 0.299 µM
CCCCCCC(C)(C)c1cc(OCc2ccccc2)c2c(c1)OC(C)(C)c1cnn(-c3ccc(Cl)cc3Cl)c1-2 | > 40 | > 40 |  | 
CCCCCCC(C)(C)c1cc(OCCCBr)c2c(c1)OC(C)(C)c1cn(C)nc1-2 | 1.48 | 0.0773 | 19.1 | inhibition (Cannabinoid receptor 2 [4]): Active; inhibition (Cannabinoid receptor 2 [5]): Active; PB [8]: Active
CCCCCCC(C)(C)c1cc(O)c2c(c1)OC(C)(C)c1cn(C)nc1-2 |  |  |  | Ki (Cannabinoid receptor 1 [1]; hek293): 0.0142 µM; Ratio Ki (Homo sapiens [2]): > 2500
CCCCCCC(C)(C)c1cc(OC)c([C@H]2C=C(CO)[C@@H]3C[C@H]2C3(C)C)c(OC)c1 |  |  |  | Emax (Cannabinoid receptor 2 [13]): 91%
CCCCCCC(C)(C)c1cc2c(c3c1CCCO3)-c1nn(CC)cc1C(C)(C)O2 | > 40 | 0.122 | > 330 | inhibition (Cannabinoid receptor 2 [10]): Active; inhibition (Cannabinoid receptor 2 [11]): Active; Emax (Cannabinoid receptor 2 [12]): 98%; IC50 (Cannabinoid receptor 2 [12]): 0.0255 µM
CCCC(C)(C)c1ccc2c(c1)OC(C)(C)[C@@H]1CC=C(C)C[C@@H]21 |  |  |  | Emax (Cannabinoid receptor 2 [12]): 98%; IC50 (Cannabinoid receptor 2 [12]): 0.0818 µM
CCCCCCC(C)(C)c1cc(O)c2c(c1)OC(C)(C)c1cnoc1-2 | 0.0154 | 0.0053 | 2.9 | inhibition (Cannabinoid receptor 2 [10]): Active; inhibition (Cannabinoid receptor 2 [11]): Active; Emax (Cannabinoid receptor 2 [12]): 98%; IC50 (Cannabinoid receptor 2 [12]): 0.134 µM; Emax (Cannabinoid receptor 2 [13]): 114%; EC50 (Cannabinoid receptor 1 [6]): 0.0158 µM; PB [8]: Active
CCCCC/C=C\C/C=C\C/C=C\C/C=C\CCCC(=O)NCCO [ANANDAMIDE] |  |  |  | PB [8]: Active
CCCCCCC(C)(C)c1cc(OCCCO)c2c(c1)OC(C)(C)c1cn(C)nc1-2 | > 40 | 0.364 | > 110 | 
CCCCCCC(C)(C)c1cc(OCCO)c2c(c1)OC(C)(C)c1cn(C)nc1-2 | 1.09 | 0.0398 | 27.2 | inhibition (Cannabinoid receptor 2 [14]): inactive
CCCCCCC(C)(C)c1cc(O)c2c(c1)OC(C)(C)c1cn(CO)nc1-2 | 0.218 | 0.0594 | 3.7 | 
CCCCCCC(C)(C)c1cc(O)c2c(c1)OC(C)(C)c1cnn(CC)c1-2 |  |  |  | Ki (Cannabinoid receptor 1 [1]; hek293): 0.0045 µM; Ratio Ki (Homo sapiens [2]): > 8000
CCCCCCC(C)(C)c1cc(OC)c2c(c1)OC(C)(C)c1cnn(CC)c1-2 | 5.04 | 0.159 | 31.6 | inhibition (Cannabinoid receptor 2 [4]): Active; inhibition (Cannabinoid receptor 2 [5]): Active

Compound | Ki (Cannabinoid receptor 1 [1]) [µM] | Ki (Cannabinoid receptor 2 [3]) [µM] | Ratio Ki (Homo sapiens [7]) | also measured
CCCCCCC(C)(C)c1cc(OCc2ccccc2)c2c(c1)OC(C)(C)c1cn(CC)nc1-2 | 0.671 | 0.212 | 3.1 | 
CCCCCCC(C)(C)c1cc(OCCO)c2c(c1)OC(C)(C)c1cn(CC)nc1-2 | 6.51 | 0.211 | 31 | PB [8]: Active
CCCCCCC(C)(C)c1cc(O)c2c(c1)OC(C)(C)c1cn(CC)nc1-2 |  |  |  | Ki (Cannabinoid receptor 1 [1]; hek293): 0.0186 µM; Ratio Ki (Homo sapiens [2]): > 2000
CCCCCCC(C)(C)c1cc(OCC)c2c(c1)OC(C)(C)c1cnn(-c3ccc(Cl)c(Cl)c3)c1-2 | > 40 | 3.54 | > 11.3 | 
CCCCCCC(C)(C)c1cc(OCc2ccccc2)c2c(c1)OC(C)(C)c1cnn(-c3ccc(Cl)c(Cl)c3)c1-2 | > 40 | 3.74 | > 10.7 | 
C=C(C)[C@@H]1CCC(C)=C[C@H]1c1c(O)cc(CCCCC)cc1O [CANNABIDIOL] |  |  |  | PB [8]: Active
CCCCCCC(C)(C)c1cc(OCCCBr)c2c(c1)OC(C)(C)c1cn(CC)nc1-2 | 0.657 | 0.0871 | 7.5 | 
CCCCCCC(C)(C)c1cc(OCCCO)c2c(c1)OC(C)(C)c1cnoc1-2 | 0.333 | 0.0655 | 5.1 | inhibition (Cannabinoid receptor 2 [10]): Active; inhibition (Cannabinoid receptor 2 [11]): Active; Emax (Cannabinoid receptor 2 [12]): 91%; IC50 (Cannabinoid receptor 2 [12]): 0.014 µM; Emax (Cannabinoid receptor 2 [13]): 96%
CCCCCCC(C)(C)c1cc(OCCCO)c2c(c1)OC(C)(C)c1cnn(-c3ccc(Cl)cc3Cl)c1-2 | > 40 | > 40 |  | 
CCCCCCC(C)(C)c1cc(OC)c2c(c1)OC(C)(C)c1cnn(-c3ccc(Cl)cc3Cl)c1-2 | 1.69 | 1.49 |  | 
CCCCCCC(C)(C)c1cc2c(c3c1CCCO3)-c1c(cnn1CC)C(C)(C)O2 | > 10 | 0.564 | > 17.7 | PB [8]: Active
CCCCCCC(C)(C)c1cc(OC)c2c(c1)OC(C)(C)c1cn(CC)nc1-2 | 2.93 | 0.0926 | 31.8 | inhibition (Cannabinoid receptor 2 [4]): Active; inhibition (Cannabinoid receptor 2 [5]): Active; PB [8]: Active
CCCCC/C=C\C/C=C\C/C=C\C/C=C\CCCC(=O)OC(CO)CO [2-ARACHIDONOYLGLYCEROL] |  |  |  | PB [8]: Active
CCCCCCC(C)(C)c1cc(O)c2c(c1)OC(C)(C)c1cnn(-c3ccc(Cl)c(Cl)c3)c1-2 |  |  | 1.9 | Ki (Cannabinoid receptor 1 [1]; hek293): 0.514 µM; Ki (Cannabinoid receptor 2 [3]; hek293): 0.27 µM
CCCCCCC(C)(C)c1cc(O)c2c(c1)OC(C)(C)c1cnn(CCO)c1-2 | 0.0191 | 0.366 |  | Ratio Ki (Homo sapiens [2]): 19.1
CCCCCCC(C)(C)c1cc(OCCCO)c2c(c1)OC(C)(C)c1cnn(CC)c1-2 | 1.61 | 0.44 | 3.6 | 
CCCCCCC(C)(C)c1cc(OC)c2c(c1)OC(C)(C)c1cn(C)nc1-2 | 4.16 | 0.0664 | 62.6 | inhibition (Cannabinoid receptor 2 [14]): inactive; PB [8]: Active
CCCCCCC(C)(C)c1cc(OCc2ccccc2)c2c(c1)OC(C)(C)c1cnn(CC)c1-2 | 0.614 | 0.296 | 2 | 
CCCCCCC(C)(C)c1cc(O)c2c(c1)OC(C)(C)c1cnn(-c3cccc(OC)c3)c1-2 | 6.44 | 0.562 | 11.5 | 
CCCCCCC(C)(C)c1cc(O)c2c(c1)OC(C)(C)c1cnn(C3CCCCC3)c1-2 | 1.14 | 0.0537 | 21.5 | PB [8]: Active
CCCCCCC(C)(C)c1cc(OCc2ccccc2)c2c(c1)OC(C)(C)c1cn(C)nc1-2 | 0.702 | 0.209 | 3.3 | 
CCCCCCC(C)(C)c1cc(OC)c2c(c1)OC(C)(C)c1cn[nH]c1-2 | 0.272 | 0.0871 | 3.1 | PB [8]: Active
